The target of series [1] is Genome polyprotein (West Nile virus, UniProt P06935). The experiment in a line: Inhibition of West Nile virus NS2B (49 to 96 residues)/NS3 (2 to 184 residues) protease expressed in Escherichia coli BL21 using Bz-Nle-Lys-Lys-Arg-AMC as substrate preincubated for 10 mins by fluorescence-based biochemical assay. A digest of the protocol: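 Recombinant WNV NS2B-NS3 protease, tested in the same way as the Zika protease assay. Compound was preincubated with enzyme for 10 min before Bz-Nle-Lys-Lys-Arg-AMC was added. Hydrolysis was followed as AMC fluorescence (Ex 360/Em 460 nm) read every 30 s. IC50 was derived by dose-response curve fitting.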
Genome polyprotein (West Nile virus, UniProt P06935), sequence (P06935 1371-1501 limits assumed): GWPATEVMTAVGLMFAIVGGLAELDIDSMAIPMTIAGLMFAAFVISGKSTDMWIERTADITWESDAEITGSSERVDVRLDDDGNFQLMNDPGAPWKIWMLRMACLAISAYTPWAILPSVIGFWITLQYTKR
Genome polyprotein (West Nile virus, UniProt P06935), sequence (P06935 1502-2120 limits assumed): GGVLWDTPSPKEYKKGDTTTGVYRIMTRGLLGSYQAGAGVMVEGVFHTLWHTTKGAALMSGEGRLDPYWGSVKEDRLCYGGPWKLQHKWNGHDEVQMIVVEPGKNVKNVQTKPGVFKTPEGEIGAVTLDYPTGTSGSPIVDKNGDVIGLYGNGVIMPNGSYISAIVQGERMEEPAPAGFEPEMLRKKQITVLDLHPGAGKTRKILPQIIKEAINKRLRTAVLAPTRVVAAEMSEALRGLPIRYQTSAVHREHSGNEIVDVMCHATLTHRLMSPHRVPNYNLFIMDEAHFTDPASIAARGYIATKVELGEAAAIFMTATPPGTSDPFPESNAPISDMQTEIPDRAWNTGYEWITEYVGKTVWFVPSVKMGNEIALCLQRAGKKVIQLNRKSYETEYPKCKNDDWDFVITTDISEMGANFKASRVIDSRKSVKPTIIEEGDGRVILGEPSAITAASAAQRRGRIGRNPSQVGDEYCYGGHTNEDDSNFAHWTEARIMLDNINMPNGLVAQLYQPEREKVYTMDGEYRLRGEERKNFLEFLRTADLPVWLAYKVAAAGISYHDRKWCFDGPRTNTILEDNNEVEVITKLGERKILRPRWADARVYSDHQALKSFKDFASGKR

For series [2], the target named is Genome polyprotein (dengue virus type 2) (UniProt P29990). The experiment in a line: Competitive inhibition of Dengue virus 2 NS2B (50 to 95 residues)/NS3 (1 to 182 residues) protease expressed in Escherichia coli BL21 using increased concentration of Bz-Nle-Lys-Lys-Arg-AMC substrate. A digest of the protocol: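 Steady-state kinetics. Initial velocities were measured across a range of inhibitor concentrations and substrate levels. […] Fluorescence was read at Ex 360/Em 460 nm. An IC50 was fitted at each substrate level and plotted against substrate concentration to assign the mode of inhibition.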

Series [3] relates to U-87 MG. Briefly: Cytotoxicity against human U87 cells assessed as inhibition of growth by MTT assay. It counts as cell-based. To be noted: u-87mg atcc.
In series [4] the target is Genome polyprotein (dengue virus type 2, UniProt P29990). The experiment in a line: Inhibition of Dengue virus 2 NS2B (50 to 95 residues)/NS3 (1 to 182 residues) protease expressed in Escherichia coli BL21 using Bz-Nle-Lys-Lys-Arg-AMC as substrate preincubated for 10 mins by fluorescence-based biochemical assay. The method in brief: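 Recombinant DENV-2 NS2B-NS3 protease assayed like the ZIKV protease. Bz-Nle-Lys-Lys-Arg-AMC substrate, compound pre-incubated with enzyme 10 min, fluorescence monitored at Ex 360/Em 460 nm. IC50 from dose-response fit of triplicate samples at increasing concentrations.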

The target in series [5] is Nonstructural protein 3 (Zika virus, UniProt A0A024AXB9). The experiment in a line: Inhibition of Zika virus recombinant NS2B (47 to 95 residues)/NS3 (1 to 177 residues) protease expressed in Escherichia coli BL21 using Bz-Nle-Lys-Lys-Arg-AMC as substrate preincubated for 10 mins by fluorescence-based biochemical assay. The method in brief: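 ZIKV NS2B-NS3 protease at 1 nM, with 10 µM Bz-Nle-Lys-Lys-Arg-AMC in 20 mM HEPES pH 7.3 containing 0.05% Triton X-100. Compound at increasing concentrations in triplicate, pre-incubated with enzyme 10 min before substrate. Fluorescence (Ex 360/Em 460 nm) read every 30 s. IC50 from dose-response curve fit, 3 independent experiments, standard deviation.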
Nonstructural protein 3, sequence (A0A024AXB9 whole entry, the tested form may be a part): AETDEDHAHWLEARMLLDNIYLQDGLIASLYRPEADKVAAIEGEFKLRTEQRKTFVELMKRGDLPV

Series [6] relates to Zika virus. Briefly: Antiviral activity against Zika virus infected in human U87 cells assessed as reduction in infectious virus in supernatant by measuring infection of Vero cells incubated with supernatant of viral infected U87 cells and measured following infection of supernatants with Vero cells for 7 days by MTT assay. It counts as functional. To be noted: U-87 MG, 168 h, time 7 day. The method in brief:
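U87 cells (2×10^4/well) in DMEM with 2% FBS, infected with ZIKV FLR strain (passage-3 stock) at MOI 0.01 for 1 h, then PBS-washed. Compound added in triplicate, 2 days at 37 °C. Half-log dilutions of supernatant put on Vero monolayers in quadruplicate for 7 days. CPE by microscopy then MTT. TCID50 from highest dilution infecting 2/4 wells. At least 2 independent experiments.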

pIC50: −log10 of the molar value. Calls of active or inactive are those of the source. The calls are words filed in the database; no cut-off is given here.

For the molecule `O=C(NCC1CCNCC1)c1cc2ccc(-c3ccoc3)cc2[nH]1`, the results for the pIC50 in series [1], in series [4] and in series [5] were 5.24, 5.80 and 6.49, respectively. In addition, the result in series [2] was inactive. Moreover, in series [3], the CC50 was over 10 µM. The EC68 in series [6] is 1 µM.

As for `O=C(NCC1CCNCC1)c1c[nH]c2cc(-c3ccoc3)c(-c3ccoc3)cc12`, the pIC50 was 5.43 in series [1], 5.51 in series [4] and 6.43 in series [5]. Moreover, the CC50 in series [3] was over 10 µM. Moreover, the EC68 in series [6] was determined as 3 µM.

On to `O=C(NC1CCNCC1)c1c[nH]c2cc(-c3ccncc3)ccc12`, for which the values for the pIC50 in series [1], in series [4] and in series [5] were 4.98, 5.00 and 6.00, respectively. For the same molecule, the CC50 in series [3] was over 10 µM. Also, the EC68 in series [6] came out at 10 µM.

Consider `O=C(NCC1CCNCC1)c1c[nH]c2nc(-c3ccc(CN4CCCCC4)cc3)ccc12`, for which the values for the pIC50 in series [1], in series [4] and in series [5] were 5.07, 5.04 and 6.35, respectively. Moreover, in series [3], the CC50 was over 10 µM. The EC68 in series [6] stood at 10 µM.

The values are drawn from ChEMBL document CHEMBL4842369, “Synthesis, structure-activity relationship and antiviral activity of indole-containing inhibitors of Flavivirus NS2B-NS3 protease” (Eur J Med Chem, 2021).
